High-throughput results as filed in PubChem BioAssay.
Shown is part of a subset that was picked to be rich in hits.
MMP13 inh = blocks human MMP13 activity. P45452. MMP-13 fTHP FRET cleavage, Mca fluorescence. inhibition, % at 4 µM. 0.07% of 65,000 active. AID 570;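 active means inhibition above the mean of compound-free control plate wells plus 3 SD, cut at about 14% in these data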;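 further: 0% = DMSO wells and 100% = wells with reference MMP-13 inhibitor after basal subtraction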
Ecoli tolC = E. coli tolC mutant growth inhibition | 2.2% of 65,000 active | E. coli BW25113 tolC mutant growth, OD615 | growth inhibition, % at 10 µM (by protocol) | AID 573;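 active means growth inhibition at or above a cutoff equal to the mean over every tested compound plus 3 SD, cut at about 60% in these data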;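 further: growth measured after 20 h incubation at 37 °C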
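Doses: one dose of 10 µM final / Material: E. coli BW25113 ΔtolC::kan, tolC deletion mutant strain / Buffer or medium: LB with kanamycin 50 µg/mL / Evaluation: percent growth inhibition / Detection: optical density read at 615 nm / Incubation: 37 °C, 20 h exposure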
HePTP inhibitor = human HePTP phosphatase inhibition. recombinant HePTP phosphatase activity, OD absorbance. P35236. AID 521. inhibition, % at 20 µM. 0.64% of 110,000 active; in the data active means inhibition above about 50%;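 further: plate controls were vehicle for no effect and reference inhibitor for full effect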
Target sequence (P35236 whole entry, looked up): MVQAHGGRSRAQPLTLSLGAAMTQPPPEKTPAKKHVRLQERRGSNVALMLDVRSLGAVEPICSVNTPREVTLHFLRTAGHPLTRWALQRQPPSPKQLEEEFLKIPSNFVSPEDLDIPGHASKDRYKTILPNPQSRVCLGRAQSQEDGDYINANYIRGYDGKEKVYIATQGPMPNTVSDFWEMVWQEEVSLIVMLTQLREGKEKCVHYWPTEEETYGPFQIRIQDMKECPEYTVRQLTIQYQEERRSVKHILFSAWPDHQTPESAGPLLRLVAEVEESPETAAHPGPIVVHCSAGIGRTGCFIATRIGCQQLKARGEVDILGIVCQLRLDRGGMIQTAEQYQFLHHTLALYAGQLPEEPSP
E coli WT exp = growth inhibitors of E. coli BW25113 wild type; OD600 absorbance; growth inhibition, % at 100 µM; 0.15% of 98,000 active; AID 710;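 active means growth inhibition above about 50% at one test dose, limit read from the data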;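 further: growth measured after 20 h incubation at 37 °C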
AP complement = orthogonal test for alternative complement pathway inhibitors | inhibition, % at 5 µM | Human serum alternative complement pathway, LPS-coated ELISA, C3 deposition; tested in compound mixtures | 0.08% of 62,000 active;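 active means inhibition above 30% in each of the two pooled mixtures holding the compound, so the lower value exceeds 30%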;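 further: 0% = serum in Mg-EGTA without compound and 100% = EDTA serum blank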
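Medium: diluted human serum in Mg2+-EGTA GVB++. Assay system: human serum complement alternative pathway, C3 deposition onto LPS. Also added: Plate-bound LPS. Technique: Anti-C3 ELISA, OD 450 nm. Measure: percent inhibition. Incubation: 1 h at 37 °C. Dosing: 5 µM each compound, pools of ten, 50 µM per pool.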
Ec RNAP inh = Escherichia coli RNA polymerase inhibition. E. coli RNA polymerase, fluorescence transcription assay. inhibition, %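 (tested at 10 µM)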. 0.2% of 62,000 active; in the data active means inhibition above about 20%;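 further: 0% = enzyme without compound and 100% = no enzyme blank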
* = called active by the depositor; · = no result shown; ! = a repeat was not active.

SMILES	MMP13 inh	Ecoli tolC	HePTP inhibitor	E coli WT exp	AP complement	Ec RNAP inh
COc1ccc(N/C=C/C(=O)c2ccco2)cc1	·	·	-4	·	·	·
COc1ccc(C(=O)Nc2cc(OC)cc(OC)c2)cc1	·	6	5	-1	15	-1
Cc1ccc(CN2C(=O)CCC2(C)C(=O)NCc2cccnc2)cc1 (stereo unspecified)	·	·	·	5	·	·
O=C1/C(=C\c2ccco2)CC2CC1C/C(=C/c1ccco1)C2=O	·	·	102*	·	·	·
CC(C)c1ccc(N2C(=O)NC(=O)/C(=C/c3cccc([N+](=O)[O-])c3)C2=O)cc1	·	·	-3	·	·	·
COc1ccc(C2NC(C)(C)Cc3cc(OC)c(OC)cc32)cc1 (stereo unspecified)	·	·	-4	·	·	·
CCOc1cc([N+](=O)[O-])cc(/C=C2/SC(=S)NC2=O)c1O	·	·	5	·	·	·
COC(=O)C(CC(=O)c1ccc(Br)cc1)n1ccnc1 (stereo unspecified)	1	5	10	59*	11	11
Cc1ccc(C)c(N(CC(=O)O)S(=O)(=O)c2ccccc2)c1	·	·	-5	·	·	·
CS(=O)(=O)N(Cc1ccc(C(=O)N2CCN(c3ccccc3)CC2)cc1)c1ccccc1	·	·	0	·	·	·
CC1=NN(C(=N)c2ccccc2)C(O)(c2ccccc2)C1 (stereo unspecified)	·	·	-8	·	·	·
O=C1C2C3C=CC(C2C(=O)N1c1ccccc1)C1C(=O)N(c2ccccc2)C(=O)C31 (stereo unspecified)	·	·	10	·	·	·
O=C1NC(=O)N(c2ccc(Br)cc2)C(=O)/C1=C/c1ccc(-c2cccc([N+](=O)[O-])c2)o1	·	·	8	·	·	·
COc1ccccc1N1CCN(C(=O)c2cc(-c3ccc4c(c3)OCO4)on2)CC1	0	-8	4	-2	24	13
Cc1cc(N2CCCCC2)nc(SCc2ccc(C#N)cc2)n1	-8	78*	5	0	11	7
COc1ccc(CNC(=O)C(C)NC(=O)c2cc3ccccc3o2)cc1 (stereo unspecified)	0	-14	6	0	16	39*
Cc1cccc(-c2cc3nc4c(c(N5CCOCC5)n3n2)CCCC4)c1	-24	85*	9	-16	13	2
CC(NS(=O)(=O)c1ccc([N+](=O)[O-])cc1)C(=O)O (stereo unspecified)	·	·	-4	·	·	·
O=C(c1cccc([N+](=O)[O-])c1)c1ccc2c(c1)C(=O)N(c1ccccc1C(=O)O)C2=O	·	·	-3	·	·	·
COc1ccc(-n2ncc3c(N(C)C4CCCCC4)ncnc32)cc1	-18	76*	3	·	13	1
O=C(Nc1ccc(Cl)cc1)N1CCC(c2nc(-c3cccs3)no2)CC1	2	100*	7	-4	2	-7
COc1cccc(C(=O)Nc2nnc(-c3ccc(F)cc3)o2)c1	4	16	2	·	12	0
O=C(c1cccc([N+](=O)[O-])c1)c1ccc2c(c1)C(=O)NC2=O	·	·	104*	·	·	·
Cn1c(=O)c([N+](=O)[O-])c(N2CCN(C(c3ccccc3)c3ccccc3)CC2)c2ccccc21	·	·	8	·	·	·
O=C(O)CCN1C(=O)/C(=C/c2cn(-c3ccccc3)nc2-c2ccc(Br)cc2)SC1=S	·	·	101*	·	·	·
SMILES	MMP13 inh	Ecoli tolC	HePTP inhibitor	E coli WT exp	AP complement	Ec RNAP inh
COC(=O)c1ccc(NC(=O)Cn2nc(C)c3ccccc3c2=O)cc1	·	·	69*	·	·	·
Cc1ccccc1OCCCN1C(=O)C(=O)c2cccc(C)c21	3	100*	6	4	13	6
COC(=O)CSC1=C(C#N)C(c2ccc(F)cc2)CC(=O)N1 (stereo unspecified)	5	-3	6	6	2	21*
O=c1[nH]c2ccc(S(=O)(=O)N3CCN(c4ccccc4F)CC3)cc2s1	2	100*	5	-5	15	0
CCOC(=O)c1ccc(-c2ccc(/C=C3/SC(=S)N(CC(=O)O)C3=O)o2)cc1	·	·	54*	·	·	·
Cc1cc(OCC(=O)Nc2ccccc2-c2ccccc2)ccc1Br	·	·	-5	·	·	·
N#Cc1c(NC(=O)CSc2n[nH]c(Cc3ccccc3)n2)oc(-c2ccccc2)c1-c1ccccc1	2	64*	12	-13	3	11
CCN1C(=S)SC(=O)C1=C1C=C(C)N(CCOC)C(C)=C1	27*	3	-2	·	11	6
O=C1NC(=S)S/C1=C\c1ccc(-c2ccc(Cl)c(C(=O)O)c2)o1	·	·	101*	·	·	·
O=C(/C=C/c1ccc(Cl)cc1Cl)Nc1c(F)c(F)c(F)c(F)c1F	·	·	8	·	·	·
COC(=O)CN(c1ccc(Cl)cc1Cl)S(=O)(=O)c1ccc(C)cc1	·	·	-2	·	·	·
COc1ccc(-n2c(C)cc(C(=O)COC(=O)Cn3cnc4ccccc43)c2C)cc1	-3	63*	4	16	9	10
CC1CCN(CCCCOc2ccccc2C(C)C)CC1	·	·	4	·	·	·
COc1cccc(N2C(=O)/C(=C/c3cccc4ccccc34)SC2=S)c1	·	·	-5	·	·	·
CC(C)c1ccc(N2C(=O)NC(=O)/C(=C/c3ccc([N+](=O)[O-])o3)C2=O)cc1	·	·	88*	·	·	·
C=C(Br)Cn1c(CCC)nc2ccccc21	2	2	102*!	9	-6	-1
O=C(NCc1ccco1)c1ccc(S(=O)(=O)N2CCCc3ccccc32)cc1	0	71*	8	-8	-7	7
O=C(c1ccc2c(c1)OCO2)N1CCN(c2ccccc2)CC1	-2	0	6	4	-5	8
CN(c1ccccc1)c1nc(N2CCCC2)nc(-n2ccnc2)n1	-1	96*	-6	12	10	-3
CCCc1cc(C(=O)OC)c(NC(=O)C2C3CCC(C3)C2C(=O)O)s1 (stereo unspecified)	·	·	0	·	·	·
Cc1cc(C)cc(NC(=O)c2ccc([N+](=O)[O-])c(C)c2)c1	·	·	6	·	·	·
Cc1ccc(-c2noc(CCC(=O)N3CCCc4ccccc43)n2)cc1	2	92*	4	3	5	7
O=C(Nc1nc2ccccc2n1CCOc1ccccc1)c1ccco1	-3	-8	8	-2	4	1
CC(C)c1cc(N2CCN(C(=O)c3ccco3)CC2)n2c(nc3ccccc32)c1C#N	-54	-1	4	3	16	-3
O=C(CCCN1C(=O)/C(=C/c2ccc(F)cc2)SC1=S)Nc1ccc(C(=O)O)cc1	·	·	102*	·	·	·
O=C(Nc1ccccc1)Nc1ccc(S(=O)(=O)N2CCCCC2)cc1	-2	100*	4	27	8	10
O=C1NC(=S)N(c2ccccc2F)C(=O)/C1=C/c1ccc(I)o1	·	·	104*	·	·	·
O=C1c2ccccc2C(=O)N1CCC(c1ccc(F)cc1)c1ccco1 (stereo unspecified)	5	77*	-9	4	12	0
Cc1ccc(N2C(=O)NC(=O)/C(=C\c3ccc(-c4ccc(C)c([N+](=O)[O-])c4)o3)C2=O)cc1	·	·	10	·	·	·
